# Laboratory results from article PMC6300982 (Chemosphere, 2015).
# pKi: −log10 of the molar value.
# How the values were obtained:
# Assay type in all cases: biochemical
# UGT1A3 [1] = biological target: T1, UGT1A3 (Homo sapiens, UniProt P35503); assay: glucuronidation of 4-MU by recombinant enzyme, HPLC-UV
# T1 sequence (P35503 29-534): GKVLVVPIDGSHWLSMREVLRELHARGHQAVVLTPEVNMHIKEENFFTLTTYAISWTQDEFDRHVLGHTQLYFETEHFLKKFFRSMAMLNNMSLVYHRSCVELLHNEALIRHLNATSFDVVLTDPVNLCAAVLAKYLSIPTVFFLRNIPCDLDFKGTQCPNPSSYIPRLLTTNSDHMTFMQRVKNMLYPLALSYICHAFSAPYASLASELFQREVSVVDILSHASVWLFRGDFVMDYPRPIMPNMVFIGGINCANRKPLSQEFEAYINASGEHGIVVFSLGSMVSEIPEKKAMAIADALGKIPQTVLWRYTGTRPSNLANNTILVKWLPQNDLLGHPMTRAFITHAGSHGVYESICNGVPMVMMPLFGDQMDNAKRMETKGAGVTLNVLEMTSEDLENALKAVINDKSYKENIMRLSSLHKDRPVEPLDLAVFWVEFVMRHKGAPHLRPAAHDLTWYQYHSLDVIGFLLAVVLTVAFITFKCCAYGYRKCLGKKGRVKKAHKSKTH
# UGT1A6 = biological target: T2, UGT1A6 (Homo sapiens, UniProt P19224); assay: single-concentration; details: read-out: % inhibition at 100 μM
# T2 sequence (P19224 27-532): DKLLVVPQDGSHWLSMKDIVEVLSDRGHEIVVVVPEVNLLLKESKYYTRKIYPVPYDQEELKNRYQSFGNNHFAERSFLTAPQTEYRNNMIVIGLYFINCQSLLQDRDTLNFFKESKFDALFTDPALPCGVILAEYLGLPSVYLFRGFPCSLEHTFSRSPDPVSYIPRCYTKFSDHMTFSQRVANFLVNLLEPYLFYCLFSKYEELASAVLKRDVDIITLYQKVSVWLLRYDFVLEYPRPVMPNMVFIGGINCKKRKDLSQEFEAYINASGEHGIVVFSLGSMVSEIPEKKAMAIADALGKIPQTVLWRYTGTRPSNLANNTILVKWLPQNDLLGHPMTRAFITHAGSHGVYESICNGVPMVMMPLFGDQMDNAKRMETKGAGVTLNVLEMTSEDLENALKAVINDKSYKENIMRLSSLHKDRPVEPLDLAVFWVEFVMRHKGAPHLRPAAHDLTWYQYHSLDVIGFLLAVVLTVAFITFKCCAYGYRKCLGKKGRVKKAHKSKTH
# UGT1A3 [2] = biological target: T1, UGT1A3; assay: inhibition kinetics of 4-MU glucuronidation by recombinant enzyme
# How it was run: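 Insect-cell-expressed human UGT1A3 glucuronidating 4-MU across several substrate and test compound concentrations. Buffer: 5 mM UDPGA, 5 mM MgCl2, 50 mM Tris-HCl pH 7.4. 5 min preincubation, started with UDPGA, 37 °C. 4-MUG quantified by HPLC-UV at 316 nm against internal standard. Dixon and Lineweaver–Burk plots gave inhibition type; Ki from secondary plot of Lineweaver–Burk slopes versus inhibitor concentration.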
# UGT1A9 = biological target: T3, UGT1A9 (Homo sapiens, UniProt O60656); assay: single-concentration; details: read-out: % inhibition at 100 μM
# T3 sequence (O60656 26-530): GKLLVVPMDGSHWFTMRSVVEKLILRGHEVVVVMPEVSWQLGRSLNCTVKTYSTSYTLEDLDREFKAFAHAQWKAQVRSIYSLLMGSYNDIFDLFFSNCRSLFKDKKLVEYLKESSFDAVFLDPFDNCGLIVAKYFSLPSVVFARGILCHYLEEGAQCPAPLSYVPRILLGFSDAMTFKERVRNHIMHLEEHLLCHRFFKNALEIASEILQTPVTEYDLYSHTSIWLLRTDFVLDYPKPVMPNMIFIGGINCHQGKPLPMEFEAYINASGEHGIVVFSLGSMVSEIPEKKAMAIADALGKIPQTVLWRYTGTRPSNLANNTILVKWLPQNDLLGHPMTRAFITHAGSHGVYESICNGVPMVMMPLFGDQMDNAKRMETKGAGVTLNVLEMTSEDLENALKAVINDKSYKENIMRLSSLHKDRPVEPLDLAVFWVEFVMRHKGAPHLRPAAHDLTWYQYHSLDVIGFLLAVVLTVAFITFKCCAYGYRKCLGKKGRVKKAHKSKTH
# UGT2B7 = biological target: T4, UGT2B7 (Homo sapiens, UniProt P16662); assay: single-concentration; details: read-out: % inhibition at 100 μM
# T4 sequence (P16662 24-529): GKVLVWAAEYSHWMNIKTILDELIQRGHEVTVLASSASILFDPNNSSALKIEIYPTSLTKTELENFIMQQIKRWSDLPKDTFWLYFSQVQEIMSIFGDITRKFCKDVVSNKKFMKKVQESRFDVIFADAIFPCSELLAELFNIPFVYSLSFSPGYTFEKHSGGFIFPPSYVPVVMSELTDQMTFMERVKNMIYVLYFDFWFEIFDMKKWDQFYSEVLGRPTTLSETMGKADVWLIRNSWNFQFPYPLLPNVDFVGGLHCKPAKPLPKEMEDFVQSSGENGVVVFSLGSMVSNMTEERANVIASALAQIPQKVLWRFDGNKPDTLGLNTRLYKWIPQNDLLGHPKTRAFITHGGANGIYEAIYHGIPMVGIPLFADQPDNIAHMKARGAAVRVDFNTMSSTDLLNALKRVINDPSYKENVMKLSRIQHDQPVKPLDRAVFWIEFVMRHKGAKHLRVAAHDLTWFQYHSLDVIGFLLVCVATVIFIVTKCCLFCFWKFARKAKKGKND
# UGT1A3 [3] = biological target: T1, UGT1A3; assay: dose-dependent inhibition of 4-MU glucuronidation, HPLC-UV; details: read-out: % inhibition at 100 μM
Structure (SMILES),"glucuronidation of 4-MU by recombinant enzyme, HPLC-UV (UGT1A3 [1])",inhibition at 100 µM (UGT1A6) [%],pKi (UGT1A3 [2]),inhibition at 100 µM (UGT1A9) [%],inhibition at 100 µM (UGT2B7) [%],inhibition at 100 µM (UGT1A3 [3]) [%]
"Cc1cc(=O)oc2cc(O)ccc12 [4-MU, 4-Methylμmbelliferone]",Determination of inhibition kinetics of DPhP towards UGT1A3-catalyzed glucuronidation of 4-MU,–,–,–,–,–
"O=C(Oc1ccccc1)c1ccccc1C(=O)Oc1ccccc1 [DPhP, diphenyl phthalate]",–,49.1,6.05,76.4,–,–
"CCCCCCCCOC(=O)c1ccccc1C(=O)OCCCCCCCC [DNOP, di-n-octyl ortho-phthalate]",–,–,–,45.6,48.8,41.8
